The conditions of series [1]: patients receiving docetaxel 100 mg/m^2 for TNBC; cited from earlier work.
In series [2] the test system is MDA-MB-231-LM2 lung metastases. In words: MDA-MB-231-LM2 lung metastases model in SCID-beige mice. Particulars: for antitumor effect: MDA-MB-231-LM2, DZ-2384 0.5, 1.5, 4.5 mg/kg, docetaxel 2, 4 mg/kg. The series is classed as in vivo, mouse. In short, it runs like this:
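Female SCID-beige mice (6–8 weeks) received 2.5×10^5 MDA-MB-231-LM2 cells via lateral tail vein. About 2 weeks later, mice with confirmed lung metastases were randomized by bioluminescent burden. They then got four biweekly iv injections in cremophor EL:ethanol:saline (5:5:90). Weekly imaging used D-luciferin 150 mg/kg ip. Survival was analysed by Kaplan–Meier log-rank; body weight was measured 2–3 times weekly.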

For series [3] the following is noted: cited from earlier work.
Series [4] in a line: Maximum tolerated dose in nontumor bearing NSG mice. The class given is in vivo, mouse. The procedure, abridged:
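Each compound was given to four mice of the relevant strain as four biweekly iv injections. General condition was checked at least three times weekly. Endpoints were >20% weight loss for more than three consecutive days, death, or severe distress. Weights, clinical signs and survival were recorded until 1 week after the last dose.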

Another series relates to GCRC-2076 PDX. In words: Orthotopic TNBC PDX GCRC-2076. The class given is in vivo, mouse. Conditions: for median survival: GCRC-2076 at 0.5x MTD, vehicle 30 days. In short, it runs like this: (§1)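 PDX tumor fragments (1–1.5 mm3) were implanted into the left fat pad of female NSG mice (6–8 weeks), passaged ≤8 times. Mice were randomized at 100–250 mm3 and treated iv once weekly for 4 weeks, with doses set as fractions of each agent's MTD. Caliper volume was calculated as 4/3π[(a/2)×(b/2)^2]. Kaplan–Meier log-rank and Student's t-test were used.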

A further series has as its system MDA-MB-231-BrM2. In words: Brain metastatic tumor model, intracranial MDA-MB-231-BrM2 in NSG mice. The class given is in vivo, mouse. Particulars: for body weight loss: MDA-MB-231-BrM2 brain model, DZ-2384 10 mg/kg, paclitaxel 40 mg/kg. The procedure, abridged: (§2)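 Cells were implanted intracranially into the right frontal lobe of female NSG mice (6–8 weeks): MDA-MB-231-BrM2 at 7.5×10^4 cells, or luciferase-expressing GCRC-1945 at 1×10^5 cells. Mice were randomized by bioluminescent tumor burden, then dosed iv biweekly for 2 weeks in cremophor EL:ethanol:saline (5:5:90). Imaging was weekly (D-luciferin 150 mg/kg ip, 10 min prior; photon flux). Survival was analysed by Kaplan–Meier log-rank and weights tracked.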

The test system of the next series is GCRC-1945. In words: Brain metastatic tumor model, intracranial GCRC-1945 in NSG mice. Particulars: for body weight loss: GCRC-1945 brain model, DZ-2384 10 mg/kg, paclitaxel 40 mg/kg. The series is classed as in vivo, mouse. In short, it runs like this: as §2
The next series relates to RenCa tumors. In words: RenCa syngeneic renal carcinoma model in Balb/c mice. Particulars: within the first 18 days of treatment. The series is classed as in vivo, mouse. In short, it runs like this: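 Balb/c mice (6–8 weeks) were injected with 2.5×10^5 RenCa cells in the left lower flank, then randomized at 100–150 mm3 (n=7/group). On day 1 they got a single iv dose of test compound (14 mg/kg) or cremophor EL:ethanol:saline vehicle. From 4 days later, they received biweekly ip anti-CTLA-4 (9H10) or rat IgG2a isotype (2A3) at 10 mg/kg for 2 weeks. Individual tumor volumes were measured 2–3 times weekly.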

The test system of another series is GCRC-1945 PDX. In words: Orthotopic TNBC PDX GCRC-1945 model in NSG mice. The series is classed as in vivo, mouse. Particulars: for median survival: GCRC-1945 at MED (DZ-2384 1.25 mg/kg, paclitaxel 10 mg/kg), vehicle 36 days. The procedure, abridged:
as §1

Series [5] is classed as in vivo, mouse. The procedure, abridged: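 Female NSG mice bearing MDA-MB-231-BrM2 mammary fat pad tumors received a single iv bolus of 10 or 40 mg/kg, depending on compound, in cremophor:ethanol:saline (5:5:90); n=4 per time point. Sampling was at 0–24 h. Plasma was taken, then mice were perfused with 20 ml saline via the left ventricle before brain, heart, lung and tumor harvest. Homogenates were measured by LC–MS/MS; tissue/plasma AUC0–∞ ratios were calculated.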

Molecules are shown by their SMILES.

Regarding `CC(=O)O[C@@]12CO[C@@H]1C[C@H](O)[C@@]1(C)C(=O)[C@H](O)C3=C(C)[C@@H](OC(=O)[C@H](O)[C@@H](NC(=O)OC(C)(C)C)c4ccccc4)C[C@@](O)([C@@H](OC(=O)c4ccccc4)[C@H]21)C3(C)C` [docetaxel, reference compound], in [1], the exposure in patients is 4810 to 5200 ng·h/mL. Further, the antitumor effect result in series [2] is given as “effective at only the 4 mg/kg dose”. In series [2] (MDA-MB-231-LM2 model, 4 mg/kg docetaxel (MED)), the weight loss result is reported as “more than 10%”. In addition, the “loss in digital and caudal nerve conduction velocity” value in [3] (rat, docetaxel 10 mg/kg (lowest dose tested)) is on record as 12–23%.
Regarding `CC(C)[C@H](O)C(=O)N[C@H]1Cc2ccc3c(c2)[C@]2(C4=C(c5nc(CO)co5)N=C(O4)[C@H](C(C)(C)C)NC1=O)c1cc(F)ccc1N[C@@H]2O3` [DZ-2384], the “maximum tolerated dose (MTD)” value in series [4] (nontumor bearing NSG mice, iv biweekly for 2 weeks) was found to be 10 mg/kg. Further, the antitumor efficacy entry is recorded as “more effective than paclitaxel” in the series with GCRC-2076 PDX (GCRC-2076, 0.25x and 0.5x MTD); “more effective than paclitaxel” with GCRC-1945 PDX (GCRC-1945, 0.125x and 0.25x MTD); “equally effective” in the series with GCRC-1945 PDX (GCRC-1945, 0.5x MTD). The median survival in the series on GCRC-2076 PDX is 88 days; in the series on GCRC-1945 PDX, 71 days; in series [2] (MDA-MB-231-LM2, 4.5 mg/kg, vehicle 37 days), “more than 150 days”. Also, the body weight loss entry in the series on MDA-MB-231-BrM2 and with GCRC-1945 was “less than 10%” throughout. For the same compound, the “efficacy (tumor burden, median survival vs vehicle)” value in the series on MDA-MB-231-BrM2 (intracranial MDA-MB-231-BrM2, MTD, iv biweekly for 2 weeks) is reported as “efficacious”; with GCRC-1945 (intracranial GCRC-1945, MTD, iv biweekly for 2 weeks), “efficacious”. The “effect on tumor volume relative to vehicle control” value in the series on RenCa tumors is “modest effects on tumor volume”. The “tumor free mice (bioimaging)” value in [2] (MDA-MB-231-LM2, 4.5 mg/kg, 5 months after treatment initiation) is “four of nine”. Also, the antitumor effect result in series [2] is given as “profound antitumor effect at all doses tested”. In series [5] (AUC ratio brain/plasma, single iv dose at MTD, NSG mice), the “proportion that accumulates in the brain relative to plasma exposure” value turned out to be 15%. Besides, in series [5] (AUC ratio tumor/plasma, single iv dose at MTD, NSG mice), the “accumulation in tumor tissue relative to plasma” value amounted to 18 fold. The “maximum concentration (Cmax) ratio in tumor relative to plasma” value in [5] (single iv dose at MTD, NSG mice) is 1.3. Also, in [3] (rat model of peripheral neuropathy, effective levels), the “effects on peripheral nerves” value was “no detrimental effects on peripheral nerves”.
By MTD is commonly meant the largest dose that counted as tolerated. High values mean better tolerability, low ones poorer tolerability. As usually defined, the half-life is how long it takes for the measured level to halve. Low readings indicate fast loss, high ones slow loss. The compound `CC(=O)O[C@H]1C(=O)[C@@]2(C)[C@H]([C@H](OC(=O)c3ccccc3)[C@]3(O)C[C@H](OC(=O)[C@H](O)[C@@H](NC(=O)c4ccccc4)c4ccccc4)C(C)=C1C3(C)C)[C@]1(OC(C)=O)CO[C@@H]1C[C@@H]2O` [paclitaxel, reference compound] displayed an MTD at 2 weeks in series [4] (NSG, mouse, in vivo, iv) of 40 mg/kg. The antitumor efficacy entry with GCRC-2076 PDX (GCRC-2076, 0.25x MTD) is “not effective”; with GCRC-1945 PDX (GCRC-1945, 0.5x MTD), “equally effective”. In addition, the median survival stood at 69 days in the series on GCRC-2076 PDX and 53 days in the series on GCRC-1945 PDX. Moreover, the body weight loss result in the series with MDA-MB-231-BrM2 and with GCRC-1945 was “less than 10%” in each case. The half-life in series [5] (female, NSG, mouse, tumor, iv, 40 mg/kg) was 19.1 h.

Values taken from article PMC6133219 (Anti-Cancer Drugs, 2018).
